# Results as given in ChEMBL document CHEMBL1122708, “Preparation and antibacterial activities of new 1,2,3-diazaborine derivatives and analogues” (1984).
# Experiments:
# Klebsiella pneumoniae = test: Minimum inhibitory concentration of compound against Klebsiella pneumoniae delta 217; format: functional
# Escherichia coli [1] = test: Minimum inhibitory concentration of compound against Escherichia coli delta 120; format: functional
# Proteus mirabilis = test: Minimum inhibitory concentration against Proteus mirabilis delta 89; format: functional
# Neisseria gonorrhoeae [2] = test: Minimum inhibitory concentration of compound against Neisseria gonorrhoeae W2; format: functional
# Procedure, shortened: (§1)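 Agar dilution on Kellogg agar, 10⁶ colony forming units, incubated 20 h at 36 °C in 5% CO₂; MIC is the lowest concentration giving no visible growth.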
# Klebsiella aerogenes = test: Minimum inhibitory concentration of compound against Enterobacter aerogenes delta 220; format: functional
# Neisseria gonorrhoeae [3] = test: Minimum inhibitory concentration of compound against Neisseria gonorrhoeae AS 7720; format: functional; procedure, shortened: as §1
# Escherichia coli [4] = test: Antibacterial activity againist Escherichia coli 120 infected NMRI mice after peroral administration; format: functional; settings: po
# Procedure, shortened: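 ED50 in NMRI mice infected intraperitoneally with E. coli 120; compound given orally immediately and 5 h after infection.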
# Salmonella typhimurium = test: Minimum inhibitory concentration of compound against Salmonella Typhimurium delta 119; format: functional, Salmonella enterica subsp. enterica serovar Typhimurium; settings: Salmonella enterica
# Escherichia coli [5] = test: Antibacterial activity againist Escherichia coli 120 infected NMRI mice after subcutaneous administration; format: functional; settings: sc
# Procedure, shortened: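 ED50 in NMRI mice infected intraperitoneally with E. coli 120; compound given subcutaneously immediately and 5 h after infection.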
structure (smiles),measurement,setting,value
CCCS(=O)(=O)N1N=Cc2cc(Cl)ccc2B1O,MIC,Klebsiella pneumoniae,1.56 µg/mL
same,MIC,Escherichia coli [1],10 µg/mL
same,MIC,Proteus mirabilis,2.5 µg/mL
same,MIC,Neisseria gonorrhoeae [2],2 µg/mL
same,MIC,Klebsiella aerogenes,25 µg/mL
same,MIC,Neisseria gonorrhoeae [3],2 µg/mL
same,ED50,Escherichia coli [4],14 mg/kg
same,MIC,Salmonella typhimurium,3.12 µg/mL
Cc1ccc2c(c1)C=NN(S(C)(=O)=O)B2O,MIC,Klebsiella pneumoniae,6.25 µg/mL
same,MIC,Escherichia coli [1],25 µg/mL
same,MIC,Proteus mirabilis,25 µg/mL
same,MIC,Neisseria gonorrhoeae [2],> 8 µg/mL
same,MIC,Klebsiella aerogenes,> 50 µg/mL
same,MIC,Neisseria gonorrhoeae [3],> 8 µg/mL
same,ED50,Escherichia coli [4],42 mg/kg
same,MIC,Salmonella typhimurium,12.5 µg/mL
O=S(=O)(c1ccccc1)N1N=Cc2ccc(O)cc2B1O,MIC,Klebsiella pneumoniae,50 µg/mL
same,MIC,Escherichia coli [1],50 µg/mL
same,MIC,Proteus mirabilis,50 µg/mL
same,MIC,Neisseria gonorrhoeae [2],> 8 µg/mL
same,MIC,Klebsiella aerogenes,> 50 µg/mL
same,MIC,Neisseria gonorrhoeae [3],> 8 µg/mL
same,ED50,Escherichia coli [4],100 mg/kg
same,MIC,Salmonella typhimurium,12.5 µg/mL
O=S(=O)(c1ccccc1)N1N=Cc2sc(Br)cc2B1O,MIC,Klebsiella pneumoniae,0.78 µg/mL
same,MIC,Escherichia coli [1],3.12 µg/mL
same,MIC,Proteus mirabilis,1.56 µg/mL
same,MIC,Neisseria gonorrhoeae [2],2 µg/mL
same,MIC,Klebsiella aerogenes,12.5 µg/mL
same,MIC,Neisseria gonorrhoeae [3],1 µg/mL
same,ED50,Escherichia coli [4],~20 mg/kg
same,MIC,Salmonella typhimurium,0.78 µg/mL
CC(=O)Nc1ccc(S(=O)(=O)N2N=Cc3sc(Br)cc3B2O)cc1,MIC,Klebsiella pneumoniae,3.12 µg/mL
same,MIC,Escherichia coli [1],25 µg/mL
same,MIC,Proteus mirabilis,3.12 µg/mL
same,MIC,Neisseria gonorrhoeae [2],1 µg/mL
same,MIC,Klebsiella aerogenes,25 µg/mL
same,MIC,Neisseria gonorrhoeae [3],1 µg/mL
same,ED50,Escherichia coli [4],55 mg/kg
same,MIC,Salmonella typhimurium,3.12 µg/mL
Cc1ccc(S(=O)(=O)N2N=Cc3cc(N4CCCC4)ccc3B2O)cc1,MIC,Klebsiella pneumoniae,> 50 µg/mL
same,ED50,Escherichia coli [5],> 300 mg/kg
same,MIC,Escherichia coli [1],> 50 µg/mL
same,MIC,Proteus mirabilis,> 50 µg/mL
same,MIC,Klebsiella aerogenes,> 50 µg/mL
same,MIC,Salmonella typhimurium,> 50 µg/mL
CCCS(=O)(=O)N1N=Cc2c(ccn2C)B1O,MIC,Klebsiella pneumoniae,25 µg/mL
same,MIC,Escherichia coli [1],> 50 µg/mL
same,MIC,Proteus mirabilis,> 50 µg/mL
same,MIC,Neisseria gonorrhoeae [2],> 8 µg/mL
same,MIC,Klebsiella aerogenes,> 50 µg/mL
same,MIC,Neisseria gonorrhoeae [3],> 8 µg/mL
same,ED50,Escherichia coli [4],> 300 mg/kg
same,MIC,Salmonella typhimurium,> 50 µg/mL
Cc1ccc(S(=O)(=O)N2N=Cc3sc(C)cc3B2O)c(Cl)c1,MIC,Klebsiella pneumoniae,1.56 µg/mL
same,MIC,Escherichia coli [1],50 µg/mL
same,MIC,Proteus mirabilis,1.56 µg/mL
same,MIC,Neisseria gonorrhoeae [2],1 µg/mL
same,MIC,Klebsiella aerogenes,50 µg/mL
same,MIC,Neisseria gonorrhoeae [3],0.5 µg/mL
same,ED50,Escherichia coli [4],32 mg/kg
same,MIC,Salmonella typhimurium,12.5 µg/mL
Cc1ccc(S(=O)(=O)N2N=Cc3ccc(Cl)cc3B2O)cc1,MIC,Klebsiella pneumoniae,12.5 µg/mL
same,MIC,Escherichia coli [1],> 50 µg/mL
same,MIC,Proteus mirabilis,25 µg/mL
same,MIC,Neisseria gonorrhoeae [2],> 8 µg/mL
same,MIC,Klebsiella aerogenes,> 50 µg/mL
same,MIC,Neisseria gonorrhoeae [3],1 µg/mL
same,ED50,Escherichia coli [4],~50 mg/kg
same,MIC,Salmonella typhimurium,12.5 µg/mL
Cc1ccc(S(=O)(=O)N2N=Cc3sc(Br)cc3B2O)c(Cl)c1,MIC,Klebsiella pneumoniae,6.25 µg/mL
same,MIC,Escherichia coli [1],50 µg/mL
same,MIC,Proteus mirabilis,3.12 µg/mL
same,MIC,Neisseria gonorrhoeae [2],1 µg/mL
same,MIC,Klebsiella aerogenes,50 µg/mL
same,MIC,Neisseria gonorrhoeae [3],0.25 µg/mL
same,ED50,Escherichia coli [4],39 mg/kg
same,MIC,Salmonella typhimurium,12.5 µg/mL
Cc1ccc(S(=O)(=O)N2N=Cc3cc(Br)sc3B2O)cc1,MIC,Klebsiella pneumoniae,> 50 µg/mL
same,MIC,Escherichia coli [1],> 50 µg/mL
same,MIC,Proteus mirabilis,25 µg/mL
same,MIC,Neisseria gonorrhoeae [2],> 8 µg/mL
same,MIC,Klebsiella aerogenes,> 50 µg/mL
same,MIC,Neisseria gonorrhoeae [3],> 8 µg/mL
same,ED50,Escherichia coli [4],> 300 mg/kg
same,MIC,Salmonella typhimurium,> 50 µg/mL
Cc1cc(C)c(S(=O)(=O)N2N=Cc3sc(Br)cc3B2O)c(C)c1,MIC,Klebsiella pneumoniae,25 µg/mL
same,MIC,Escherichia coli [1],> 50 µg/mL
same,MIC,Proteus mirabilis,2.5 µg/mL
same,MIC,Neisseria gonorrhoeae [2],2 µg/mL
same,MIC,Klebsiella aerogenes,> 50 µg/mL
same,MIC,Neisseria gonorrhoeae [3],1 µg/mL
same,ED50,Escherichia coli [4],> 600 mg/kg
same,MIC,Salmonella typhimurium,> 50 µg/mL
CCCS(=O)(=O)N1N=Cc2cc(CC)sc2B1O,MIC,Klebsiella pneumoniae,0.31 µg/mL
same,MIC,Escherichia coli [1],2.5 µg/mL
same,MIC,Proteus mirabilis,1.25 µg/mL
same,MIC,Neisseria gonorrhoeae [2],0.5 µg/mL
same,MIC,Klebsiella aerogenes,5 µg/mL
same,MIC,Neisseria gonorrhoeae [3],0.5 µg/mL
same,ED50,Escherichia coli [4],4 mg/kg
same,MIC,Salmonella typhimurium,0.31 µg/mL
Cc1ccc(S(=O)(=O)N2N=Cc3cc4c(cc3B2O)C=NN(S(=O)(=O)c2ccc(C)cc2)B4O)cc1,MIC,Klebsiella pneumoniae,> 50 µg/mL
same,MIC,Escherichia coli [1],> 50 µg/mL
same,MIC,Proteus mirabilis,50 µg/mL
same,MIC,Neisseria gonorrhoeae [2],> 8 µg/mL
same,MIC,Klebsiella aerogenes,> 50 µg/mL
same,MIC,Neisseria gonorrhoeae [3],> 8 µg/mL
same,ED50,Escherichia coli [4],> 300 mg/kg
same,MIC,Salmonella typhimurium,> 50 µg/mL
CC(C)CS(=O)(=O)N1N=Cc2sc(Br)cc2B1O,MIC,Klebsiella pneumoniae,1.56 µg/mL
same,MIC,Escherichia coli [1],12.5 µg/mL
same,MIC,Proteus mirabilis,6.25 µg/mL
same,MIC,Neisseria gonorrhoeae [2],2 µg/mL
same,MIC,Klebsiella aerogenes,12.5 µg/mL
same,MIC,Neisseria gonorrhoeae [3],2 µg/mL
same,ED50,Escherichia coli [4],73 mg/kg
same,MIC,Salmonella typhimurium,1.56 µg/mL
